Screening data: PubChem, several laboratories
A selection: hits, their analogues and other compounds. The true share with any hit is near 4.1%.
FID counter: displaces DNA intercalator in HCV helicase counter-screen. DNA fluorescent intercalator displacement, fluorescence. inhibition, % at 7.9 µM. 290,000 compounds, 0.17% hits. AID 1845; in the data active = inhibition above about 37%;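 also: 0% = vehicle and 100% = reference compound; higher means more ethidium bromide displaced from hairpin DNA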
MEKK2mut PB1 HTS: signal of MEK5 binding to mutant human MEKK2 PB1 domain | bead flow cytometry, Alexa488-MEK5 binding to MEKK2 mutant | percent response, % at 10 µM | 290,000 compounds, 0.35% hits | AID 1530; in the data active = percent response above about 24%, passing the limit was not always enough
T cruzi inh: T. cruzi replication inhibition; T. cruzi beta-gal in NIH3T3, luminescence, 90 h; inhibition, % (no concentration beside the values); 300,000 compounds, 1.4% hits; AID 1885;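 active = mean inhibition across valid replicates above about 55%, limit read from the data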;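 also: signal also drops with host cell toxicity which is not excluded here; 0% = plate median of DMSO wells and 100% = zero luminescence signal; higher percent means less beta-gal luminescence so fewer parasites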
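Test system: β-gal T. cruzi (Tulahuen C4) inside NIH/3T3 cells / Quantity: 5,000 cells/well / Measured by: luminescence from GalScreen with 0.05% NP40, read after 60 min / Medium: DMEM plus 2% FBS / Measure: parasite load inhibition, % / Reagent: Tulahuen C4 trypomastigotes, 5000/well / Schedule: co-culture of at least 90 h after 3 h attachment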
MEKK2wt PB1 HTS: raises or lowers MEK5 binding to wildtype human MEKK2 PB1 domain | bead flow cytometry, Alexa488-MEK5 binding to MEKK2 WT; actives lie on both sides | binding response (% of control), % at 10 µM | 290,000 compounds, 1.1% hits; in the data active = binding response below about 67% or above about 130%
MEKK3 PB1 HTS: MEKK3-MEK5 PB1 interaction, increase or decrease; Q99759; bead-based flow cytometry, Alexa488-MEK5 binding to MEKK3; actives lie on both sides; 0 = blocked by unlabeled MEK5, 100 = vehicle; binding response (% of control), % at 10 µM; 290,000 compounds, 1.4% hits;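 active = binding response more than 3 SD above or below the average of its plate-row segment, actives on both sides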;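 also: Alexa488 bead fluorescence after subtracting the streptavidin-only scavenger bead signal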
Target sequence (Q99759 whole entry, looked up): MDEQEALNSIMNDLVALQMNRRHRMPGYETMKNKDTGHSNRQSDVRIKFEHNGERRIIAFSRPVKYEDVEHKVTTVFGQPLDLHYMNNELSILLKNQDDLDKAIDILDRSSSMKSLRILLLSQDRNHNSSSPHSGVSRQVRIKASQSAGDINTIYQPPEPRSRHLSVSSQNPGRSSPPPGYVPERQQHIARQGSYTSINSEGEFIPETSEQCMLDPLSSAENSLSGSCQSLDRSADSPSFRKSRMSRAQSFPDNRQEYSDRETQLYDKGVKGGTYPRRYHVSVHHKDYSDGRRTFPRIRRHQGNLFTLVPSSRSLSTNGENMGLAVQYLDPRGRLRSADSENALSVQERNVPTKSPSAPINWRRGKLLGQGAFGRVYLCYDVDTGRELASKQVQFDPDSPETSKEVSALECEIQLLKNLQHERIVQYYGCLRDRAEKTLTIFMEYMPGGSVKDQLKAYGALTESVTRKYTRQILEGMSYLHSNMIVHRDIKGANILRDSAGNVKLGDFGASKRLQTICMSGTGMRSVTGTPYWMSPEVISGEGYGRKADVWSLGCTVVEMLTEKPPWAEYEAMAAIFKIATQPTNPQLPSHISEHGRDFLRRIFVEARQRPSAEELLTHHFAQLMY
NS3 helicase inh: inhibitors of Hepatitis C virus NS3 helicase; 290,000 compounds, 0.56% hits; inhibition, % at 10.9 µM; NS3 helicase DNA unwinding, Cy5 molecular beacon fluorescence;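 active = inhibition above the mean of all tested compounds plus 3 SD, set per campaign, cut at about 35% in these data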;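 also: 0% = DMSO wells and 100% = thioflavine S control wells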
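assay system = NS3 helicase fragment of HCV | buffer or medium = MOPS pH 6.5, MgCl2, DTT, Tween20, BSA | timing = 60 min unwinding reaction at 25 °C after ATP addition | signal = Cy5 beacon fluorescence read at start and 1 h | read-out basis = % inhibition of unwinding | control set = low DMSO, high thioflavine S at 110 µM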
Numbers without * were called inactive; ? = inconclusive; · = not tested or not shown; [ ] = another dose, or the depositor's remark.

SMILES	FID counter	MEKK2mut PB1 HTS	T cruzi inh	MEKK2wt PB1 HTS	MEKK3 PB1 HTS	NS3 helicase inh
COc1ccc(C(=O)N2CCC(C(=O)Nc3ccc4c(c3)OCO4)CC2)cc1	-21	-1	6	104	101	0
O=S(=O)(c1ccccc1)N1N=C(c2ccc(O)cc2)CC1c1ccco1 (configuration not stated)	-8	1	6	100	99	4
CCN1CCN(c2ccc(S(=O)(=O)N3CCCCC3)cc2NC(=O)/C=C/c2ccc([N+](=O)[O-])cc2)CC1	·	·	50	·	·	·
CN(CCCOc1ccccc1Br)Cc1ccccc1	5	9	39	118	104	-12
CC(/C=C1\SC(=S)N(CCC(=O)Nc2ccc(O)cc2)C1=O)=C\c1ccccc1	-10	-3	7	83	94	2
Cc1cc(C)c2sc(NNC(=O)c3ccc(S(=O)(=O)N4CCc5ccccc5C4)cc3)nc2c1	-16	4	59*	95	106	4
CS(=O)(=O)N(CC(=O)N1CCCCCC1)c1cccc(F)c1	-4	2	8	107	110	-6
CCCCN(C(=O)CSCC(=O)Nc1ccc(OC)cc1)c1c(N)n(Cc2ccccc2)c(=O)[nH]c1=O	·	·	-8	·	·	·
O=C(Nc1ccccc1-c1nc2ccccc2[nH]1)c1sc2ccccc2c1Cl	-4	0	60*	103	99	11
CCOc1cc(CNCCO)cc(Br)c1OCc1ccc(Cl)cc1	38*	·	2	·	·	-87
Oc1ccc2ccccc2c1N=Nc1ccc(F)cc1	-2	4	-2	113	112	6
CCc1ccc(Nc2n[n+](-c3ccccc3)c(-c3c(Cl)cccc3Cl)s2)cc1	30	9	59*	133	105	-94
Cc1ccc(-n2cc(CN3CCC(O)(c4ccccn4)CC3)c(-c3ccc(F)cc3)n2)cc1	15	7	55*	132	101	-56
O=C1C(Cl)=C(Nc2ccccc2)C(=O)c2ccccc21	4	0	?	97	98	15
Cc1ccc(C)c(S(=O)(=O)N/N=C/c2ccc(N3CCOCC3)cc2)c1	-4	3	-4	100	101	6
O=C(Cn1cnc2cc([N+](=O)[O-])ccc2c1=O)NCCc1ccc(Cl)cc1	4	-3	64*	92	94	-4
Cc1sc[n+](CC(=O)c2ccc(Br)cc2)c1C	-2	3	-5	105	102	4
Cc1ccc(C(=O)Nc2ncccc2C)cc1S(=O)(=O)N1CCCCC1	·	·	9	·	·	·
O=C(NCCOc1nc(N2CCCCC2)nc(N2CCCCC2)n1)Nc1ccccc1	-6	5	40	106	106	11
COc1ccc(OCC(O)CN2CCNCC2)cc1 (configuration not stated)	7	1	0	107	102	-6
COC(=O)N/N=C/c1cc(C)n(-c2ccc(Br)cc2)c1C	-10	-31	-13	81	73	-3
O=C(N/N=C/c1cc(Br)ccc1O)C(=O)Nc1ccccc1OC(F)(F)C(F)F	-5	2	57*	104	103	8
CCn1c(SCC(=O)N2c3ccccc3CCc3ccccc32)nc2c1c(=O)n(C)c(=O)n2C	-4	7	45	100	103	-6
COc1ccc(-c2ccc(C(C)=O)cc2)cc1[C@H]1[C@H]2C=CC[C@@H](C)[C@@H]2C(=O)N1Cc1ccccc1	·	2	60*	69	68	·
C(=N\NC1=Nc2cccc3cccc1c23)/c1ccccn1	-1	1	65*	8.0*	95	0
SMILES	FID counter	MEKK2mut PB1 HTS	T cruzi inh	MEKK2wt PB1 HTS	MEKK3 PB1 HTS	NS3 helicase inh
Cc1ccnc(SCC(=O)c2ccc(Br)cc2)c1C#N	0	2	74*	105	105	-2
CCCCC(=Nc1ccc(N)cc1)C1=C(O)C(C(=O)OC)C(C)(C)CC1=O (configuration not stated)	-5	-9	-7	90	94	18
CN1/C(=C\C=C2/SC(=S)N(CC(=O)O)C2=O)C(C)(C)c2ccccc21	-244	880*	25	805*	145*	4
Cc1ccc(SCCN2CCN(C)CC2)cc1	13	7	64*	103	100	5
Cc1ccc(S(=O)(=O)c2nnn3c2nc(NC2CCN(Cc4ccccc4)CC2)c2ccccc23)cc1C	24	30*	59*	176*	111	-30
Cc1c(O)ccc2c(CN3CCN(Cc4ccccc4)CC3)cc(=O)oc12	-4	7	56*	111	105	-7
COc1cc(C2OC(=O)C3C(c4ccc(OC(C)=O)c(OC)c4)OC(=O)C23)ccc1OC(C)=O (configuration not stated)	·	·	-12	·	·	·
Cc1ccc(C(C)C)cc1NC(=O)Nc1ccc([N+](=O)[O-])cc1	13	25*	51	157*	112	-1
COc1ccc(CN2CCCC(CO)(Cc3ccc(F)cc3)C2)cc1C (configuration not stated)	6	10	58*	116	100	-5
COC(=O)/C(=N\Nc1ccc(Cl)cc1)Sc1nnc(-c2ccc(OC)cc2)n1C	-9	0	18	101	108	-7
C#CCOCCOCCOCCNc1nc(N2CCN(C(=O)C(CCC(=O)O)n3cc(C(N)CC(C)C)nn3)CC2)nc(N2CCN(C(=O)C(Cc3cc4ccccc4[nH]3)n3cc(C(N)Cc4ccc(O)cc4)nn3)CC2)n1 (configuration not stated)	15	19	-16	131	105	-65
CC(C)CC(=O)NC(=S)Nc1ccc(N2CCCC2)c(Cl)c1	-4	-19	-4	67	62	-8
CN1CCN(c2nc(-c3ccco3)cc(C(F)(F)F)n2)CC1	-1	19	27	108	99	1
C=C1CCN(c2ccc(C(=O)NCc3ccc(OC)cc3)cc2[N+](=O)[O-])CC1	·	0	37	101	103	·
O=C(Cn1cnc([N+](=O)[O-])n1)N/N=C/c1ccc2ccccc2c1	5	10	62*	100	98	-6
Cc1cc(C)cc(NS(=O)(=O)c2ccc(NC(=O)c3ccccc3C(=O)O)cc2)c1	·	·	-6	·	·	·
COc1ccc(N(CC(=O)NCCC2=CCCCC2)S(=O)(=O)c2ccc(C)cc2)cc1	-3	0	62*	99	99	-1
COc1ccc(OC)c(N/C(C)=C/C(=O)c2ccncc2)c1	-25	8	-5	97	98	-9
O=C(OC(C(=O)NC1CCCCC1)c1ccccc1F)c1ccco1 (configuration not stated)	-24	-4	-2	103	101	13
